{
  "source": "paper PMC4197414",
  "about": "(Scientific Reports, 2014)",
  "key": {"[1]": {"experiment": "Transmission electron microscopy", "format": "physicochemical", "conditions": "TEM, PBS; for morphology after self-assembly: pH = 7.4, above CMC, samples prepared at 25°C, uranyl acetate stain", "method_in_brief": "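Samples were prepared in PBS at 25°C and applied to carbon-coated copper grids. Excess liquid was blotted with filter paper, and samples were negatively stained with uranyl acetate. Grids were dried overnight in a desiccator and imaged at 200 kV.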"}, "[2]": {"test_system": "C-LytA (C-terminal moiety of the pneumococcal cell-wall amidase LytA)", "experiment": "Isothermal titration calorimetry", "format": "binding, Streptococcus pneumoniae", "conditions": "ITC; in words, as compared to Fmoc-K' itself", "method_in_brief": "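Recombinant C-LytA was expressed in E. coli BL21(DE3), induced with 0.3 mM IPTG at 16°C for 16–18 h, purified on Q Sepharose, eluted with 2% choline, and dialysed into PBS to remove choline. It was a dimer by gel filtration and ultracentrifugation. ITC was run in PBS at 16°C with ligand at pH 7.4, both solutions degassed by centrifugation. Ligand was titrated into the protein cell (0.4 μL, then 19 × 2 μL injections, 120 s apart, stirred at 1000 rpm). Ka came from a one- or two-site binding fit.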"}, "[3]": {"conditions": "pH = 7.4, 1.25 mmol/L, 1.08 wt% (Figure 2 legend)"}},
  "note": "Non-standard residues stand in square brackets, D forms with d. Nap = naphthalene (naphthaline) capping group; Lys(Me3) = C[N+](C)(C)CCCC[C@H](N)C(=O)O; Ada = adamantane cap",
  "data": [
    {"substance": "AdaGFFYKKK'-NH2 (Ada-GFFYKK[Lys(Me3)]-NH2) [Compound 1]", "values": [
      {"measurement": "average diameter of nanoparticles", "setting": "[1]; pH = 7.4, 1.09 wt%", "result": "around 153 nm"},
      {"measurement": "morphology after self-assembly", "setting": "[1]", "result": "nanoparticle morphology"},
      {"measurement": "association constant (Ka) with C-LytA compared to Fmoc-K'", "setting": "[2]", "result": "far higher association constant"}
    ]},
    {"substance": "NapGFFYKKK'-NH2 (Nap-GFFYKK[Lys(Me3)]-NH2) [Compound 2]", "values": [
      {"measurement": "morphology after self-assembly", "setting": "[1]", "result": "uniform nanofibers"},
      {"measurement": "length of nanofibers", "setting": "[1]; [3]", "result": "several microns"},
      {"measurement": "width of nanofibers", "setting": "[1]; [3]", "result": "around 75 nm"},
      {"measurement": "association constant (Ka) with C-LytA compared to Fmoc-K'", "setting": "[2]", "result": "far higher association constant"}
    ]}
  ]
}
